# According to paper PMC6432617 (Chemical Science, 2019):
# Experiments:
# chemokine CXCL12a = conditions: 10 μM, zebrafish model ref [56]; cited from earlier work
# zebrafish larvae [1] = test: Chalcone 18 alone in 72 hpf larvae, confocal imaging; assay type: in vivo, zebrafish (Danio rerio)
# [2] = tested on: live primary human neutrophils; test: HAB labeling of live human primary neutrophils; assay type: cell-based; conditions: 10 μM
# In short: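 Neutrophils were purified from human blood: plasma removal, dextran sedimentation of red cells, then a 51–42% Percoll gradient. Remaining red cells were cleared with CD235a beads. Cells went into RPMI/10 mM Hepes at 2 × 10^6 per mL and adhered 20 min at room temperature in glass-bottom dishes. Medium was replaced with probe at 1, 5 or 10 μM in RPMI/Hepes, followed by live confocal fluorescence and DIC imaging.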
# myeloperoxidase = test: HAB labeling in myeloperoxidase knock-out; assay type: in vivo, zebrafish (Danio rerio); conditions: spotless mutant strain, equilibrium conditions
# [3] = pKa prediction with ACD software; conditions: from predicted pKa 3.97
# [4] = tested on: zebrafish neutrophil granules; test: HAB labeling of live zebrafish embryos and larvae, confocal imaging; assay type: in vivo, zebrafish (Danio rerio)
# In short: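 Wild-type AB or transgenic embryos/larvae (24 hpf to 6 dpf, 28.5 °C staging) were incubated 1 h in the dark at room temperature with probe at 10 μM in Volvic water, from a 10 mM DMSO stock; controls got 0.1% DMSO. For equilibrium imaging, larvae were anaesthetised (tricaine) and mounted in 1% low-melt agarose with probe. For diffusion imaging, larvae were washed and mounted probe-free. Confocal imaging was done at 23–26 °C: excitation 488 nm, emission 550–650 nm.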
# zebrafish larvae [5] = test: Toxicity in live zebrafish larvae; assay type: in vivo, zebrafish (Danio rerio); conditions: up to 48 h incubation
# [6] = molecular target: bovine serum albumin (BSA) (Bos taurus, UniProt P02769); test: Protein-dependent fluorogenesis: titration of HAB with BSA in TRIS buffer; assay type: binding
# In short: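 Probe at 50 μM in Tris buffer (Tris·HCl 10 mM, pH 7.0, NaCl 100 mM, MgCl2 5 mM) was titrated with BSA. Emission spectra were recorded at 360 nm excitation over 0–1 mg mL−1 BSA and at 420 nm excitation over 1–10 mg mL−1. Fluorescence turn-on was taken at 420 nm excitation with 10 mg ml−1 BSA.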
# [7] = tested on: lymphocytes, monocytes, erythrocytes and thrombocytes (platelets); test: HAB labeling of other human blood cell populations; assay type: cell-based; conditions: 10 μM, same conditions as purified neutrophils
# In short: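 PBMC were taken from the top layer of the Percoll gradient used for neutrophil purification. Live lymphocytes, erythrocytes, monocytes and thrombocytes were imaged by confocal fluorescence and DIC with probe at 10 μM, using the same settings as for the neutrophils.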
# [8] = log D7.4 partition coefficient, n-octanol / pH 7.4 PBS; assay type: physicochemical; conditions: from log D7.4 values
# In short: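 Partition coefficients were measured between n-octanol and pH 7.4 phosphate-buffered saline at 20 °C, alongside reference chalcones.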
# [9] = Photophysical study: fluorescence spectra and quantum yields; assay type: physicochemical; conditions: for solvatochromism Δmaxλem: various solvents, 50 μM
# Caenorhabditis elegans = test: HAB labeling of live Caenorhabditis elegans; conditions: in vivo
# neutrophil granules = conditions: ref column Ref. of Table 1 ([5], [8], [9], [42], [60], [61], [65], [75]–[93]); cited from earlier work
# bovine serum albumin (BSA), sequence (P02769 25-607): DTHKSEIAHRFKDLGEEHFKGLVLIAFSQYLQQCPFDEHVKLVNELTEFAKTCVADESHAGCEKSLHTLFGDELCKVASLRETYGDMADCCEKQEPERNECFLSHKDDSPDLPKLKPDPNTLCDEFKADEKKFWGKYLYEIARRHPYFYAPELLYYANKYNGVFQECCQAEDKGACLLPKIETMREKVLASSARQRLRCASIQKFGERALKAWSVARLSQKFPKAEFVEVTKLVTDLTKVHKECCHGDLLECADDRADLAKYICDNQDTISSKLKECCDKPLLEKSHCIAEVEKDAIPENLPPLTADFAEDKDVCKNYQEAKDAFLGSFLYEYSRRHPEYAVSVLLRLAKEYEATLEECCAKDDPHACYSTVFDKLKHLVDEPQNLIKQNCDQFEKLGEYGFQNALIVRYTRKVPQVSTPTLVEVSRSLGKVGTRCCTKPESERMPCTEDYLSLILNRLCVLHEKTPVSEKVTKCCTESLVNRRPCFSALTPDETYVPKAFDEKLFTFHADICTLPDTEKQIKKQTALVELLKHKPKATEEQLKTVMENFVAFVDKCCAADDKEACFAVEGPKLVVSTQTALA
structure (smiles),measurement,setting,value
"COc1cc(/C=C/C(=O)c2ccc(Cl)cc2)ccc1O [Compound 18, 4-hydroxy-3-methoxy-4′-chlorochalcone]",biological effects as inhibitor of CXCL12a,chemokine CXCL12a,moderate biological effects
same,fluorescent detection by GFP filters,chemokine CXCL12a,not fluorescently detected
same,type of staining,"zebrafish larvae [1]; 100 μM, 72 hpf larvae",interstitial histological labeling
same,fluorescence of 18 alone in larvae,"zebrafish larvae [1]; 100 μM, 72 hpf larvae, excitation 488 nm",green-yellow fluorescence
same,cytopermeability,zebrafish larvae [1]; even at high concentration,not cytopermeable
"Nc1cccc2ccc(/C=C/C(=O)c3ccc(O)cc3)cc12 [HAB, (E)-3-(8-aminonaphthalen-2-yl)-1-(4-hydroxyphenyl)prop-2-en-1-one]",labeling of activated neutrophils,[2],intense labeling of cells at the level of subcellular granular structures
same,labeling of non-activated neutrophils,[2],intense but diffuse fluorescent labeling
same,labeling in myeloperoxidase knock-out larvae,myeloperoxidase,qualitatively and quantitatively indistinguishable from wild-type larvae
same,"basicity, fold lower than that of acidotropic amines",[3],about 10^5 fold
same,compartment labeled within neutrophils,"[4]; 10 μM, 72 hpf larvae, confocal plus DIC",co-localize with neutrophil granules
same,developmental stage at which labeling first appeared,"[4]; 10 μM, 60 min, ventral tail of embryo",32 hpf
same,co-localization with macrophages,"[4]; 10 μM, Tg(mfap4:mCherry-F) 72 hpf larvae",did not co-localize
same,co-localization with neutrophils,"[4]; 10 μM, Tg(mpx:GAL4/UAS-E1b:nsfB-mCherry) 72 hpf larvae",perfectly colocalized with all neutrophils
same,HAB labeling after or before formaldehyde fixation,"[4]; 1 or 4% formaldehyde, two hours, room temperature",failed to detect HAB labeling
same,toxicity of HAB,zebrafish larvae [5],absence of toxicity
same,bathochromic shift Δλem upon binding to BSA,[6],133 nm
same,bathochromic shift Δλex upon binding to BSA,[6],60 nm
same,fluorescence turn-on (FTO) upon binding to BSA,"[6]; excitation 420 nm, BSA 10 mg ml^–1, HAB 50 μM",21.5
same,"labeling of lymphocytes, monocytes, erythrocytes and thrombocytes",[7],weakly to faintly labeled
same,fold more hydrophilic than 4′-deshydroxy congener 6,[8],2 fold
same,fold higher quantum yield than 5-amino regioisomer 12,[9]; toluene,ca. 20 fold
same,solvatochromism Δmaxλem,[9],~140 nm
same,microscopic visualization in C. elegans,Caenorhabditis elegans,could not be microscopically visualized
Nc1cccc2c(=O)[nH][nH]c(=O)c12 [Luminol],Histopermeability for live animal imaging,neutrophil granules,No (in vitro only)
CC1(C)Nc2cccc3c(N=Nc4ccc(N=Nc5ccccc5)c5ccccc45)ccc(c23)N1 [Sudan Black B],Histopermeability for live animal imaging,neutrophil granules,No (FA fixation in vivo)
COC(=O)c1ccccc1C1c2ccc(N)cc2Oc2cc(N)ccc21 [Dihydrorhodamine 123],Histopermeability for live animal imaging,neutrophil granules,No (in vitro only)
"Nc1cccc2ccc(/C=C/C(=O)c3ccccc3)cc12 [Compound 6, (E)-3-(8-aminonaphthalen-2-yl)-1-phenylprop-2-en-1-one]",solvatochromism Δmaxλem,[9],~140 nm
